Experimental findings from ChEMBL document CHEMBL1765011, “Synthesis and c-Met kinase inhibition of 3,5-disubstituted and 3,5,7-trisubstituted quinolines: identification of 3-(4-acetylpiperazin-1-yl)-5-(3-nitrobenzylamino)-7- (trifluoromethyl)quinoline as a novel anticancer agent” (J Med Chem, 2011) are described below.

The source made the active and inactive calls. The calls are words filed in the database; no cut-off is given here.

For data set [1], the system named is NIH3T3. As to the kind of experiment: Antiproliferative activity against mouse NIH/3T3 cells expressing TPR-Met after 72 hrs. Conditions: NIH3T3, 72 h. Format: functional, cell-based. The method in brief:
(§1)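 Cells were seeded and exposed next day to a range of compound concentrations for 72 h. Proliferation was read by sulforhodamine B or MTT assay, and IC50 derived.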

The target of data set [2] is Hepatocyte growth factor receptor (Mus musculus) (UniProt P16056). Put plainly: Inhibition of TPR-MET autophosphorylation in mouse BaF3 cells after 4 hrs by Western blotting. It is filed as cell-based. The method in brief:
(§2)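 Exponentially growing cells were treated with compound for 4 h at 37 °C and lysed in SDS sample buffer. Lysates were run on 10% SDS-PAGE and blotted to nitrocellulose. Blots were probed for phospho-c-Met and total c-Met, with GAPDH as loading control, and detected by ECL.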
A general note: Immunoblotting shows a protein as a band on a membrane.

Data set [3] is described as follows: Tmax in mouse at 20 mg/kg, po. Format: ADME, organism-based. Set-up: dose 20 mg/kg, route oral. Conditions: in vivo.
A short description of data set [4]: Clearance in mouse at 10 mg/kg, iv. It is filed as ADME, organism-based. Set-up: dose 10 mg/kg, route intravenous. The following applies: in vivo. The method in brief:
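Single iv dose of 10 mg/kg to mice, vehicle DMSO/Tween 80/normal saline. Clearance and half-life were derived from plasma concentration-time data. Average of three runs.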

The next data set concerns SNU-5. Put plainly: Antiproliferative activity against human SNU5 cells after 72 hrs. The following applies: SNU-5, 72 h.
Data set [5] in a line: Cmax in mouse at 20 mg/kg, po. It is filed as ADME, organism-based. On the set-up: dose 20 mg/kg, route oral. Conditions: in vivo. The method in brief:
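Oral 20 mg/kg single dose to mice, vehicle DMSO/Tween 80/normal saline. Cmax was read from the plasma concentration-time profile. Average of three runs.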

Data set [6] has as its target T1, Hepatocyte growth factor receptor (Homo sapiens, UniProt P08581). Put plainly: Inhibition of c-Met in human MKN45 cells assessed as AKT phosphorylation at 0.1 to 3 uM after 4 hrs by Western blotting. It is filed as cell-based. Conditions: MKN-45. The method in brief:
(§3)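 Exponentially growing cells were exposed to compound for 4 h at 37 °C and lysed in SDS sample buffer. Lysates were resolved on 10% SDS-PAGE and blotted. Blots were probed for phospho- and total ERK1/2 and AKT, with GAPDH loading control, and detected by ECL.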

Data set [7] is described as follows: AUC (0 to infinity) in mouse at 20 mg/kg, po. It is filed as ADME, organism-based. Set-up: dose 20 mg/kg, route oral, time infinity. The following applies: plasma. The method in brief: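 Mice dosed orally at 20 mg/kg in DMSO/Tween 80/normal saline vehicle; plasma concentration-time profile used to derive AUC0-∞. Values are the average of three runs.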
In data set [8] the target is T1, Hepatocyte growth factor receptor. Put plainly: Inhibition of c-Met phosphorylation in human MKN45 cells at 0.1 to 3 uM after 4 hrs by Western blotting. Format: cell-based. The following applies: MKN-45. In outline:
as §2

The nature of data set [9]: Volume of distribution at steady state in mouse at 10 mg/kg, iv. Format: ADME, organism-based. Set-up: dose 10 mg/kg, route intravenous. Conditions: in vivo, read-out: Vdss.
For data set [10], the target named is Mast/stem cell growth factor receptor Kit (Homo sapiens, UniProt P10721). Put plainly: Inhibition of c-Kit. The method in brief:
(§4)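 ELISA on plates precoated with 20 μg/mL poly(Glu,Tyr) 4:1. Buffer: 10 μM ATP, 50 mM HEPES pH 7.4, 50 mM MgCl2, 0.5 mM MnCl2, 0.2 mM Na3VO4, 1 mM DTT, compound in 1% DMSO. Purified kinase was added and incubated 60 min at 37 °C. Phosphotyrosine was detected with PY99 then HRP anti-mouse IgG, o-phenylenediamine, A490. IC50 was taken from inhibition curves.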

Data set [11] addresses Macrophage-stimulating protein receptor (Homo sapiens, UniProt Q04912). Put plainly: Inhibition of RON. In outline: as §4
Data set [12] has as its target Hepatocyte growth factor receptor (Mus musculus) (UniProt P16056). As to the kind of experiment: Inhibition of TPR-c-Met phosphorylation expressed in mouse […] cells at 0.1 to 3 uM after 4 hrs by Western blotting. Format: cell-based. In outline: as §2
The test system of a further data set is NCI-H1993. As to the kind of experiment: Antiproliferative activity against human NCI-H1993 cells after 72 hrs. Conditions: NCI-H1993, 72 h.
Data set [13] deals with Vascular endothelial growth factor receptor 2 (Homo sapiens, UniProt P35968). As to the kind of experiment: Inhibition of KDR. In outline: as §4
The test system of data set [14] is NIH3T3. Put plainly: Antiproliferative activity against mouse NIH/3T3 cells after 72 hrs. It is filed as functional, cell-based. The following applies: NIH3T3, 72 h. The method in brief:
as §1

Another data set relates to NCI-H441. As to the kind of experiment: Antiproliferative activity against human NCI-H441 cells after 72 hrs. Conditions: NCI-H441, 72 h.
A further data set relates to Mus musculus. As to the kind of experiment: Toxicity in mouse NIH/3T3 cells expressing TPR-Met xenografted nude mouse assessed as reduction in body weight at 100 mg/kg, ip qd for 14 days. Format: organism-based, NIH3T3. Set-up: dose 100 mg/kg, route intraperitoneal. The following applies: in vivo, 336 h.
For data set [15], the target named is Hepatocyte growth factor receptor (Mus musculus) (UniProt P16056). As to the kind of experiment: Inhibition of TPR-c-Met phosphorylation expressed in mouse BAF3 cells assessed as AKT phosphorylation at 0.1 to 3 uM after 4 hrs by Western blotting. It is filed as cell-based. In outline: as §3
Sequence of Hepatocyte growth factor receptor (Mus musculus) (P16056 whole entry): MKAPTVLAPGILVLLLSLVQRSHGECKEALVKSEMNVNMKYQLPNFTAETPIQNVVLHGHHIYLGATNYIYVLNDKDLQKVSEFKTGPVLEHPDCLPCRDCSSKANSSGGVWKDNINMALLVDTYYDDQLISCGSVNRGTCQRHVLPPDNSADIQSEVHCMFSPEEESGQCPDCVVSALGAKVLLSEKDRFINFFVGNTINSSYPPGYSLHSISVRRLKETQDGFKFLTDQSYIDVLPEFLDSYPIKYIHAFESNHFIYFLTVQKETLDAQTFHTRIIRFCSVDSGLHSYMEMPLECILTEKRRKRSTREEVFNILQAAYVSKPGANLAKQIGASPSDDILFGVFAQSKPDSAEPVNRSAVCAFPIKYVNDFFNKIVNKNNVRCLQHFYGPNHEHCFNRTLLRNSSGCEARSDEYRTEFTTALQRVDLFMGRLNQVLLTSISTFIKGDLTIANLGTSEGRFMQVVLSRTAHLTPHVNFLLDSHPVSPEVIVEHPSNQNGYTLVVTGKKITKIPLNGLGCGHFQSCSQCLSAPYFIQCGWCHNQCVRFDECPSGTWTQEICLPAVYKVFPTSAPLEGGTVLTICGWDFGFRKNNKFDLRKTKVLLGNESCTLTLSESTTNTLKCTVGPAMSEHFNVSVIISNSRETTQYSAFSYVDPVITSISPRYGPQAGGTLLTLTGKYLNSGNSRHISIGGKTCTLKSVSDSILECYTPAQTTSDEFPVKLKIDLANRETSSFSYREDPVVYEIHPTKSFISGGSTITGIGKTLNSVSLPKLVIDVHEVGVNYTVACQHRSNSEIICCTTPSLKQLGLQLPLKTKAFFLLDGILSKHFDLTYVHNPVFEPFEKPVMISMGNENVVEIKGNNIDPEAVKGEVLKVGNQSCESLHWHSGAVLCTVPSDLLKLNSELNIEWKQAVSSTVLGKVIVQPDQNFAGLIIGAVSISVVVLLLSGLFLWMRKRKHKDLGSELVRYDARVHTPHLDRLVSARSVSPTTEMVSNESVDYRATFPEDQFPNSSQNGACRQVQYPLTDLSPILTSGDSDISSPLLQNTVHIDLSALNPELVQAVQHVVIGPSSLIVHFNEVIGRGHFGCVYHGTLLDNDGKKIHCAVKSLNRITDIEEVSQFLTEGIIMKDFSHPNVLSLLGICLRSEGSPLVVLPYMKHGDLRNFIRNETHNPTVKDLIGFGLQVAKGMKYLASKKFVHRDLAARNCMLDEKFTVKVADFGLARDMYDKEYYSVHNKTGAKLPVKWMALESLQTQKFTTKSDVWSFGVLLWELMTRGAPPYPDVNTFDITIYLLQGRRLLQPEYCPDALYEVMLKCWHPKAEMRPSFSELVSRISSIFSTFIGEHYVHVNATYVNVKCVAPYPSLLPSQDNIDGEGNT

T1 sequence (P08581 whole entry): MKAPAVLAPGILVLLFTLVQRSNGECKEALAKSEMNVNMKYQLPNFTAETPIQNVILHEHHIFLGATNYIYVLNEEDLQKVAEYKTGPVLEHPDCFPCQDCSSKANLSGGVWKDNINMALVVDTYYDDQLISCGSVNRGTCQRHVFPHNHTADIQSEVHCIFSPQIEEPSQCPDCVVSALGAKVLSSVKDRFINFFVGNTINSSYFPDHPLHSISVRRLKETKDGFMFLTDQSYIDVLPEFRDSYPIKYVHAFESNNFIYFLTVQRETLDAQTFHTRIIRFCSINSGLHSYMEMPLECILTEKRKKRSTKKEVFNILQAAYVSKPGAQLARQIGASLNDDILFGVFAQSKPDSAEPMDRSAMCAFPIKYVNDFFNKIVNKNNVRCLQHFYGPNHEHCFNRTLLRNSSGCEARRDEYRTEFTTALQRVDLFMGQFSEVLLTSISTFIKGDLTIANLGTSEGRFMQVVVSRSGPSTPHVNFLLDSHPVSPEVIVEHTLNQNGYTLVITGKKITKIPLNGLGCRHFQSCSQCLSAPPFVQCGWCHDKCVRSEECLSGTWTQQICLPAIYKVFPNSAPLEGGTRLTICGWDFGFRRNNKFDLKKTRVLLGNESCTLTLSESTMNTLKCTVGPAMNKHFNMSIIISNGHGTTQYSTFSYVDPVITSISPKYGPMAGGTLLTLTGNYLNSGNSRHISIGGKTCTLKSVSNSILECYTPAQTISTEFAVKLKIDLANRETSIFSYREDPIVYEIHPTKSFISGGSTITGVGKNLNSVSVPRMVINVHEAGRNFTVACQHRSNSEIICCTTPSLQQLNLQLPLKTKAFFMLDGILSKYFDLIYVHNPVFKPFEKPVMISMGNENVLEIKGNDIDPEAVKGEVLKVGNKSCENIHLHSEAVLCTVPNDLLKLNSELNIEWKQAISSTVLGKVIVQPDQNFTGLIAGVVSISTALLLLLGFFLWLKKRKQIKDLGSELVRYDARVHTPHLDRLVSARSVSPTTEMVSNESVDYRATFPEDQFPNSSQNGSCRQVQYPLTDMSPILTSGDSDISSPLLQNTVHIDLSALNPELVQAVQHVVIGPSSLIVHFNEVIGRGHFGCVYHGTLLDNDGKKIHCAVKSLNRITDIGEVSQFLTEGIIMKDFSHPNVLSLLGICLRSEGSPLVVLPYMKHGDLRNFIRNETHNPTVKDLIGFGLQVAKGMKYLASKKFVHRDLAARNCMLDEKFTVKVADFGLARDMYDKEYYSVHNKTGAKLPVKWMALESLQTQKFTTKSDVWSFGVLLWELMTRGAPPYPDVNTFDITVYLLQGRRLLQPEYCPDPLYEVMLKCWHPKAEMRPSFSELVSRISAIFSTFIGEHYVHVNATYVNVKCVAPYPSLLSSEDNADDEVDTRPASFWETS
Sequence of Macrophage-stimulating protein receptor (Q04912 25-304 limits assumed): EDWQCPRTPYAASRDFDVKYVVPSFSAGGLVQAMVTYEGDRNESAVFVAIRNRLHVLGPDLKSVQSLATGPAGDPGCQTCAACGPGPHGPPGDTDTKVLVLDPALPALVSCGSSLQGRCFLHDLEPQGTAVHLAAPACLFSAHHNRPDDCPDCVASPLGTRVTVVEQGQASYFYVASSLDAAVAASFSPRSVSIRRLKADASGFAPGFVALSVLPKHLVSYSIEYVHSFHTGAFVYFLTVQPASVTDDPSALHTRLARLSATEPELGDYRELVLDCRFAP
Sequence of Macrophage-stimulating protein receptor (Q04912 310-1400 limits assumed): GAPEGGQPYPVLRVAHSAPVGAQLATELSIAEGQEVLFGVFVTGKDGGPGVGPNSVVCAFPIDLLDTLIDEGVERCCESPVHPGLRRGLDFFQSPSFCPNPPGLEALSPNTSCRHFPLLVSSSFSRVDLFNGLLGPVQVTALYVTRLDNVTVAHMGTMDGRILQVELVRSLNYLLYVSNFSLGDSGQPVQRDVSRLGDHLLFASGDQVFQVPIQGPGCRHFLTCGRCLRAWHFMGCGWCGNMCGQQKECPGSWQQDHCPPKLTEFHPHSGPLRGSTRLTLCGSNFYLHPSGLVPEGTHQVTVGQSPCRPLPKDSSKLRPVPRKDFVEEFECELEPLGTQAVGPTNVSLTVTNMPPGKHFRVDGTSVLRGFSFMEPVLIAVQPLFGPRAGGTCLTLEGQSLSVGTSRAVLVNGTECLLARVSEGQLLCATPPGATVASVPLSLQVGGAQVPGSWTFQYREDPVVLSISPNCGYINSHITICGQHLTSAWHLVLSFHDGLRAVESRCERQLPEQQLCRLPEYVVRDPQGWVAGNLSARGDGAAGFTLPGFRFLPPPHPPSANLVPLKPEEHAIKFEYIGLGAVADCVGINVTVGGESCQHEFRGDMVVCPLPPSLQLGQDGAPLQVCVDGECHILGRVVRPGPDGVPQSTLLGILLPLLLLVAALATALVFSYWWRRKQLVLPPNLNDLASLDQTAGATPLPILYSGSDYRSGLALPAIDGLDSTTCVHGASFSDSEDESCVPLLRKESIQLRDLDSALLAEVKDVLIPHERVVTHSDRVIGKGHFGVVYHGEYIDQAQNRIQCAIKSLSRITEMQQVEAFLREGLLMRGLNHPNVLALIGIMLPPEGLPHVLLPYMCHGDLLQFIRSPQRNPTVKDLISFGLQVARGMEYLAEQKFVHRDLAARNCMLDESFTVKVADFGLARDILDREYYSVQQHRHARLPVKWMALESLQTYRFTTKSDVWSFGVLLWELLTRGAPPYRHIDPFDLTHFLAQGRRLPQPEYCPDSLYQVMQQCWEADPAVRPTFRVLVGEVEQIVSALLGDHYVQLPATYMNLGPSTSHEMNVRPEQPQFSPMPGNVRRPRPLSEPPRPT
Sequence of Mast/stem cell growth factor receptor Kit (P10721 whole entry): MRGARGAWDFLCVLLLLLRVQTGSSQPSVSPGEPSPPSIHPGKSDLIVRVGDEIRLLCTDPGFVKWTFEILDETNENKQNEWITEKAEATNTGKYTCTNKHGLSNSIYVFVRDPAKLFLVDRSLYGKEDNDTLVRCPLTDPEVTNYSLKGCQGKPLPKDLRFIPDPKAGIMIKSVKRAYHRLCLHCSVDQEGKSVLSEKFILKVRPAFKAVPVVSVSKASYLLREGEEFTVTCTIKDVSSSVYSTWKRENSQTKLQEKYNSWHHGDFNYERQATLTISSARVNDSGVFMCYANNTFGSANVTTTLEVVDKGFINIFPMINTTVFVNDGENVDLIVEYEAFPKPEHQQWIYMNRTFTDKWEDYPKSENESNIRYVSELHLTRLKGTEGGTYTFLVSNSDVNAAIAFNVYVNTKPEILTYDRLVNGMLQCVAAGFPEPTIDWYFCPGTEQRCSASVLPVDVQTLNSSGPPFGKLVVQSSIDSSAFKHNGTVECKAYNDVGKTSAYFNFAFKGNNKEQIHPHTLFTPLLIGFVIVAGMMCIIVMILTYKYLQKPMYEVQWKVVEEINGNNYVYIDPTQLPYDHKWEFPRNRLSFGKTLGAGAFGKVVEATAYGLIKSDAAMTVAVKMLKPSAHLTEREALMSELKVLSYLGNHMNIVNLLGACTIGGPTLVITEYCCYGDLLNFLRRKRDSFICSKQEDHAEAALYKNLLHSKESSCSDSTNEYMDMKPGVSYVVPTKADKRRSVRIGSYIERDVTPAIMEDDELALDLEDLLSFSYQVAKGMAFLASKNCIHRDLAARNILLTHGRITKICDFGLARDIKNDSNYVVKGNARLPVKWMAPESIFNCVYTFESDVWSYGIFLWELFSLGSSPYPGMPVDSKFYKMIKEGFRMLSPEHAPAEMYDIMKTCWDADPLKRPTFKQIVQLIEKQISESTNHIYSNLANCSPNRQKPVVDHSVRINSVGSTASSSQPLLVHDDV

By IC50 is commonly meant the point on the concentration scale where inhibition reaches its midpoint. One may read the Tmax as the time at which the peak concentration occurs. The term clearance denotes the volume of plasma or blood freed of the substance per unit of time. A low value points to inefficient removal. As usually defined, the Cmax is the maximum level reached in the sampled fluid or tissue. As a reminder, the AUC(0-inf) is total exposure, with the tail of the curve extrapolated. High values mean high exposure, low ones low exposure. For the compound `CC(=O)N1CCN(c2cnc3cc(C(F)(F)F)cc(NCc4cccc([N+](=O)[O-])c4)c3c2)CC1`, the IC50 was 2 µM with NIH3T3 [1]; 1 µM in the data set on SNU-5; above 10 µM in data set [10]; above 10 µM in [11]; 5.3 µM in the data set with NCI-H1993; above 10 µM in [13]. Moreover, the half-maximal inhibitory concentration (IC50) in the data set on NIH3T3 [14] and in the data set with NCI-H441 was at least 50 µM each time. In addition, in data set [2], the inhibition result was “Dose-dependent effect”. The time to peak (Tmax) in data set [3] is 3 h. This compound had a clearance in data set [4] of 59.8 mL/min/kg. Also, in [5], the concentration peaked (Cmax) at 316 ng/mL. Also, the inhibition entry in data set [6], in data set [8], in data set [12] and in [15] was “Active” each time. Besides, in [7], the total exposure AUC(0-inf) turned out to be 2100 ng·h/mL. The Vd in [9] is 16.7 L/kg. Moreover, the Activity entry in the data set with Mus musculus is “Non-toxic”.
